In publication PMC4201344 (ACS Chemical Biology, 2014):
Positions count from the first letter of the chain named. Entries after “also recorded” stand apart in the source; their conditions may differ.

Tests used:
[1] = target: GluClα receptor (Caenorhabditis elegans, UniProt G5EBR3); settings: in the absence of ivermectin, Xenopus laevis oocytes; cited from earlier work
[2] = target: GluClβ L9′F (Caenorhabditis elegans, UniProt Q17328, L286F); test: two-electrode voltage clamp, Xenopus laevis oocytes; type: cell-based, C. elegans; settings: glutamate
Outline: (§1)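 C. elegans GluClβ (mammalian codon-optimised) in pGEMhe, mutated by QuikChange; T7 mRNA. […] Voltage clamp at −60 mV in Ca-free ND96, pH 7.5. […] Peak currents taken from baseline, normalised, averaged per concentration, and fit to Hill equation (EC50, nH).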

[3] = target: GluClβ T6′S, R59A (Caenorhabditis elegans, UniProt Q17328, R85A/T283S); test: as above; type: cell-based, C. elegans; settings: glutamate
Outline: as §1

[4] = target: GluClβ T6′S, Y206A (Caenorhabditis elegans, UniProt Q17328, T283S/Y232A); test: as above; type: cell-based, C. elegans; settings: glutamate
Outline: as §1

[5] = target: GluClβ T6′S, N202A (Caenorhabditis elegans, UniProt Q17328, N228A/T283S); test: two-electrode voltage clamp, Xenopus laevis oocytes; type: cell-based, C. elegans; settings: glutamate
[6] = target: GluClβ T6′S, Y156A (Caenorhabditis elegans, UniProt Q17328, T283S/Y182A); test: two-electrode voltage clamp, Xenopus laevis oocytes; type: cell-based, C. elegans; settings: glutamate
Outline: as §1

[7] = target: GluClβ with α signal peptide (no T6′S) (Caenorhabditis elegans, UniProt Q17328); test: two-electrode voltage clamp, Xenopus laevis oocytes; type: cell-based, C. elegans; settings: α signal peptide chimera vs wild type
[8] = test system: GluClβ with α signal peptide, T6′S, Y156TAG Cha; test: two-electrode voltage clamp, Xenopus laevis oocytes, nonsense suppression; type: cell-based, C. elegans; settings: glutamate
Outline: (§2)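 Site-specific TAG codon, read by 74mer THG73 tRNA ligated to dCA-acylated amino acid; NVOC removed by 5 min xenon-lamp irradiation just before injection. Oocytes coinjected with 37.5 ng mRNA plus ~1 μg/μL tRNA at 48 and 24 h pre-recording; unacylated 76mer tRNA served as read-through control.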

[9] = target: GluClβ T6′S, R59E (Caenorhabditis elegans, UniProt Q17328, R85E/T283S); test: two-electrode voltage clamp, Xenopus laevis oocytes; type: cell-based, C. elegans; settings: glutamate
Outline: as §1

[10] = target: GluClβ T6′S, R40A (Caenorhabditis elegans, UniProt Q17328, R66A/T283S); test: two-electrode voltage clamp, Xenopus laevis oocytes; type: cell-based, C. elegans; settings: glutamate
[11] = target: GluClβ with α signal peptide, T6′S (Caenorhabditis elegans, UniProt Q17328, T283S); test: two-electrode voltage clamp, Xenopus laevis oocytes; type: cell-based, C. elegans; settings: glutamate
Outline: as §1

[12] = target: T1, GluClβ T6′S, T203A/Y206F (Caenorhabditis elegans, UniProt Q17328, T229A/T283S/Y232F); test: two-electrode voltage clamp, Xenopus laevis oocytes; type: cell-based, C. elegans
T1 sequence (Q17328 23-434 T229A/Y232F/T283S): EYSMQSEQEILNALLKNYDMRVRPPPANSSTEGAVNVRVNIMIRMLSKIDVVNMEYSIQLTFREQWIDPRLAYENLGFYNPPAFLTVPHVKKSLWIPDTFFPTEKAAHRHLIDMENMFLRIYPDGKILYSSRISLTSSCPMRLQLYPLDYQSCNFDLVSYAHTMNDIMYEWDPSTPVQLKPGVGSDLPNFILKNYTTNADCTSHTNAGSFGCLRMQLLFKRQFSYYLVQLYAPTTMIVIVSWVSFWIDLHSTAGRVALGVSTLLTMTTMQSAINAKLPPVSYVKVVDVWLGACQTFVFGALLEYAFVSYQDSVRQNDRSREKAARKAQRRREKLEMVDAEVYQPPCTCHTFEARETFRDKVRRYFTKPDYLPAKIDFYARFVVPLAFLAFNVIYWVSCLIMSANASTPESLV

[13] = target: GluClβ T6′S, R40E (Caenorhabditis elegans, UniProt Q17328, R66E/T283S); test: two-electrode voltage clamp, Xenopus laevis oocytes; type: cell-based, C. elegans; settings: glutamate
Outline: as §1

[14] = test system: GluClβ T6′S, Y206TAG F1–Phe; test: two-electrode voltage clamp, Xenopus laevis oocytes, nonsense suppression; type: cell-based, C. elegans; settings: glutamate
[15] = test system: GluClβ Y206 3,5-Me2-Phe; test: two-electrode voltage clamp, Xenopus laevis oocytes, nonsense suppression; type: cell-based, C. elegans; settings: glutamate
Outline: as §2

[16] = target: T2, GluClβ T10′A (Caenorhabditis elegans, UniProt Q17328, T287A); test: two-electrode voltage clamp, Xenopus laevis oocytes; type: cell-based, C. elegans
T2 sequence (Q17328 23-434 T287A): T1 sequence (Q17328 23-434 T229A/Y232F/T283S) with A207T, F210Y, S261T, T265A

[17] = test system: GluClβ with α signal sequence, T6’S, Y206 F2-Phe (3,5-F2–Phe); test: two-electrode voltage clamp, Xenopus laevis oocytes, nonsense suppression; type: cell-based, C. elegans; settings: glutamate; no plateau at 100 mM
Outline: as §2

[18] = target: GluClβ A17′G (Caenorhabditis elegans, UniProt Q17328, A294G); test: two-electrode voltage clamp, Xenopus laevis oocytes; type: cell-based, C. elegans; settings: glutamate
Outline: as §1

Chain of GluClβ T6′S, R40E (Q17328 23-434 R66E/T283S): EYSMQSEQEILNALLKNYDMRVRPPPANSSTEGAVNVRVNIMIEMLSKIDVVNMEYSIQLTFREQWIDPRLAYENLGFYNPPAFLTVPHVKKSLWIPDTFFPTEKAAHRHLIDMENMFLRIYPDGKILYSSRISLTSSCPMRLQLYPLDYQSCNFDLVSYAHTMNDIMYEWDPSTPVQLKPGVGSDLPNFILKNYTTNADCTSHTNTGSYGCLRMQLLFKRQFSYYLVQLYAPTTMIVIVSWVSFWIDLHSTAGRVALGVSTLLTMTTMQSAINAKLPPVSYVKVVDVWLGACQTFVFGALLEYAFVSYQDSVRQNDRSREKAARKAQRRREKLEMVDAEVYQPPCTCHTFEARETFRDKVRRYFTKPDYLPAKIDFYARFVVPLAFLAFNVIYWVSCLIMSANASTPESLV
Chain of GluClβ T6′S, R40A (Q17328 23-434 R66A/T283S): as the sequence (Q17328 23-434 R66E/T283S) above, with E44A counted along it
Chain of GluClβ T6′S, R59E (Q17328 23-434 R85E/T283S): as the sequence (Q17328 23-434 R66E/T283S) above, with E44R, R63E counted along it
Chain of GluClβ T6′S, R59A (Q17328 23-434 R85A/T283S): as the sequence (Q17328 23-434 R66E/T283S) above, with E44R, R63A counted along it
Chain of GluClβ L9′F (Q17328 23-434 L286F): as the sequence (Q17328 23-434 R66E/T283S) above, with E44R, S261T, L264F counted along it
Chain of GluClβ with α signal peptide, T6′S (Q17328 23-434 T283S): as the sequence (Q17328 23-434 R66E/T283S) above, with E44R counted along it
Chain of GluClβ A17′G (Q17328 23-434 A294G): as the sequence (Q17328 23-434 R66E/T283S) above, with E44R, S261T, A272G counted along it
Chain of GluClβ with α signal peptide (no T6′S) (Q17328 23-434): as the sequence (Q17328 23-434 R66E/T283S) above, with E44R, S261T counted along it
Chain of GluClβ T6′S, N202A (Q17328 23-434 N228A/T283S): as the sequence (Q17328 23-434 R66E/T283S) above, with E44R, N206A counted along it
Chain of GluClα receptor (G5EBR3 21-461): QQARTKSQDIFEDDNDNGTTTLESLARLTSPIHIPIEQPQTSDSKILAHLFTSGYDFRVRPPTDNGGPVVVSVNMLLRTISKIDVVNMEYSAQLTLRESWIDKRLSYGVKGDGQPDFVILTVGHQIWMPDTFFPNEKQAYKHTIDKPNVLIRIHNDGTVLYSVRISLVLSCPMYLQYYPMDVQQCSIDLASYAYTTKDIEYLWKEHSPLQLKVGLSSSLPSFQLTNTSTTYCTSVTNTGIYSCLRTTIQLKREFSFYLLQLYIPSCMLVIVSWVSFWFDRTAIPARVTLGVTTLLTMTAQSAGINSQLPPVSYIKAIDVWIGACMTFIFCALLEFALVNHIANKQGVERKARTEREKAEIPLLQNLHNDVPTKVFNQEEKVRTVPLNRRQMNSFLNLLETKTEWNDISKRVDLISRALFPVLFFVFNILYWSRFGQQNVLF
Chain of GluClβ T6′S, Y206A (Q17328 23-434 Y232A/T283S): as the sequence (Q17328 23-434 R66E/T283S) above, with E44R, Y210A counted along it
Chain of GluClβ T6′S, Y156A (Q17328 23-434 Y182A/T283S): as the sequence (Q17328 23-434 R66E/T283S) above, with E44R, Y160A counted along it

EC50 [2]: constitutively active
EC50 [3]: no response
EC50 [4]: no response
Hill [5]: 3.3 ± 0.2
EC50 [6]: no response
increase in EC50 [7]: < 3 fold
EC50 [8]: no response
EC50 [10]: 1.1 ± 0.1 mM
Hill [10]: 2.1 ± 0.1
Hill [11]: 2.7 ± 0.2
EC50 ([12]; glutamate): 210 ± 10 µM
Hill ([12]; glutamate): 2.2 ± 0.1
Ω ([12]; mutant cycle analysis T203A, Y206F): 1/37
ΔΔG ([12]; mutant cycle analysis, coupling T203A/Y206F): 2.1 kcal/mol
EC50 [14]: 640 ± 10 µM
receptor function [15]: nonfunctional
EC50 ([16]; glutamate): 13 ± 1 µM
Hill ([16]; glutamate): 2.8 ± 0.1
Imax ([16]; glutamate): 2–28 μA
increase in receptor sensitivity ([16]; vs WT): 27 fold
EC50 [17]: > 100 mM
EC50 [18]: > 5 mM
SMILES: N[C@@H](CCC(=O)O)C(=O)O [glutamate]
activation by glutamate [1]: not activated
EC50 [9]: nonfunctional; also recorded: no response
EC50 [13]: nonfunctional; also recorded: no response
Hill [14]: 2.8 ± 0.1
Imax [14]: 0.04–0.34 μA
